Tests used:
[1] = Genotoxicity in CHO-WBL cells assessed as chromosome aberration at 90 to 397.1 ug/ml incubated for 3 hrs followed by compound washout and measured after 17 hrs in absence of S9 fraction by Giemsa staining based; format: toxicity, cell-based, Cricetulus griseus; conditions: chinese hamster, dose 90-397.1 µg/ml
Outline: (§1)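 CHO-WBL cells in McCoy's 5A with 10% FBS, seeded 20-24 h before treatment. Compound in DMSO, with or without serum-free S-9 mix. Treatment either 3 h, then HBSS wash and 17 h further culture, or 20 h; harvest at 20 h from treatment start. Colcemid 0.1 μg/mL for the final 2 h, hypotonic KCl, methanol:acetic acid fixation, Giemsa stain. 300 metaphases per concentration (150 per duplicate flask) scored.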

[2] = Toxicity in female Sprague-Dawley rat assessed as change in mean corpuscular volume at 50 mg/kg/day, po administered for 4 weeks followed by 2 week recovery period (Rvb =56.1 +/- 0.8 fL); format: organism-based; conditions: in vivo, 672 h
[3] = Toxicity in male Sprague-Dawley rat assessed as change in white blood cell count at 450 mg/kg/day, po administered for 4 weeks followed by 2 week recovery period (Rvb =6.12 +/- 1.10 10^9/L); format: organism-based; conditions: in vivo, 672 h
Outline: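 SD rats aged 6-7 weeks, 24 per group (12 female, 12 male): vehicle, 50, 150 or 450 mg/kg/day given orally once daily for 4 weeks, then 2-week recovery. 8 per sex per group dissected after the last dose and 4 per sex after 14-day recovery. Hematology included WBC count, reported as mean ± SD (n = 12), compared with vehicle.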

[4] = Toxicity in female Sprague-Dawley rat assessed as change in lymphocyte level at 450 mg/kg/day, po administered for 4 weeks followed by 2 week recovery period (Rvb =76.9 +/- 4.6 %); format: organism-based; conditions: in vivo, 672 h
[5] = Toxicity in male Sprague-Dawley rat assessed as change in red blood cell count at 50 mg/kg/day, po administered for 4 weeks followed by 2 week recovery period (Rvb =7.86 +/- 0.32 10^12/L); format: organism-based; conditions: in vivo, 672 h
[6] = Toxicity in female Sprague-Dawley rat assessed as change in reticulocyte level at 50 mg/kg/day, po administered for 4 weeks followed by 2 week recovery period (Rvb =2.85 +/- 0.53 %); format: organism-based; conditions: in vivo, 672 h
[7] = Toxicity in female Sprague-Dawley rat assessed as histopathological changes in bone marrow at 450 mg/kg/day, po administered for 4 weeks followed by 2 week recovery period; format: organism-based; conditions: in vivo, 672 h
Outline: (§2)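 SD rats, 6-7 weeks old (96 in total), split into vehicle, 50, 150 and 450 mg/kg/day groups of 12 females and 12 males each, given oral doses once daily for 4 weeks, then 2 weeks of recovery. Mortality, body weight, food intake, eyes, urine and neuropsychic signs were observed. Organ and bone marrow histopathology was done on 8 rats per sex per group after the last dose and on the remaining 4 per sex after 14 days of recovery.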

[8] = Genotoxicity in CHO-WBL cells assessed as chromosome aberration at 20 to 150 ug/ml measured after 20 hrs in presence of S9 fraction by Giemsa staining based; format: toxicity, subcellular, Cricetulus griseus; conditions: chinese hamster, s9, 20 h, dose 20-150 µg/ml; outline: as §1
[9] = Toxicity in male Sprague-Dawley rat assessed as change in mean platelet volume at 50 mg/kg/day, po administered for 4 weeks followed by 2 week recovery period (Rvb =7.0 +/- 0.4 fL); format: organism-based; conditions: in vivo, 672 h
[10] = Volume of distribution in Balb/c mouse at 2.5 mg/kg, iv by LC-MS/MS analysis; format: ADME, organism-based; conditions: in vivo
[11] = Half life in CD-1 mouse hepatocytes at 2 uM by LC-MS/MS analysis; format: ADME, cell-based, Hepatocyte
Outline: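 Hepatocytes (male CD-1 mouse, male SD rat, male beagle dog, male cynomolgus monkey, pooled human), final 1 μM compound and 1 million cells/mL, made by mixing 2 μM compound with 2 million cells/mL. Incubated at 37 °C in a CO2 incubator; sampled at 0, 15, 30, 60, 90 and 120 min. Quenched with methanol/ACN containing 0.1% formic acid. Parent remaining measured by LC-MS/MS.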

[12] = Toxicity in male Sprague-Dawley rat assessed as mortality at 50 to 450 mg/kg/day, po administered for 4 weeks; format: organism-based; conditions: in vivo, 672 h, dose 50-450 mg/kg/day
[13] = Toxicity in male Sprague-Dawley rat assessed as effect on food consumption at 50 to 450 mg/kg/day, po administered for 4 weeks followed by 2 week recovery period measured at 1 week interval; format: organism-based; conditions: in vivo, 672 h, dose 50-450 mg/kg/day
[14] = Toxicity in male Sprague-Dawley rat assessed as histopathological changes at 50 to 450 mg/kg/day, po administered for 4 weeks followed by 2 week recovery period; format: organism-based; conditions: in vivo, 672 h, dose 50-450 mg/kg/day
[15] = Toxicity in female Sprague-Dawley rat assessed as body weight loss at 50 to 450 mg/kg/day, po administered for 4 weeks measured at 1 week interval; format: organism-based; conditions: in vivo, 672 h, dose 50-450 mg/kg/day
Outline: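 SD rats, 6-7 weeks, 12 male and 12 female per group. Oral dosing once daily at 50, 150 or 450 mg/kg/day or vehicle for 4 weeks, then 2-week recovery. 8 per sex dissected after last dose, remaining 4 per sex after 14-day recovery. Body weight, urine, food intake and clinical signs monitored.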

[16] = Toxicity in male Sprague-Dawley rat assessed as change in mean corpuscular hemoglobin at 150 mg/kg/day, po administered for 4 weeks followed by 2 week recovery period (Rvb =18.3 +/- 0.4 pg); format: organism-based; conditions: in vivo, 672 h
[17] = Toxicity in male Sprague-Dawley rat assessed as change in hemoglobin count at 450 mg/kg/day, po administered for 4 weeks followed by 2 week recovery period (Rvb =144 +/- 5 g/L); format: organism-based; conditions: in vivo, 672 h
[18] = Toxicity in female Sprague-Dawley rat assessed as change in mean corpuscular volume at 150 mg/kg/day, po administered for 4 weeks followed by 2 week recovery period (Rvb =56.1 +/- 0.8 fL); format: organism-based; conditions: in vivo, 672 h
[19] = Toxicity in female Sprague-Dawley rat assessed as change in red blood cell count at 450 mg/kg/day, po administered for 4 weeks followed by 2 week recovery period (Rvb =7.32 +/- 0.20 10^12/L); format: organism-based; conditions: in vivo, 672 h
[20] = Toxicity in male Sprague-Dawley rat assessed as change in mean corpuscular hemoglobin at 50 mg/kg/day, po administered for 4 weeks followed by 2 week recovery period (Rvb =18.3 +/- 0.4 pg); format: organism-based; conditions: in vivo, 672 h
[21] = Toxicity in male Sprague-Dawley rat assessed as changes in neuropsychic symptoms at 50 to 450 mg/kg/day, po administered for 4 weeks measured during last 24 hrs of treatment period; format: organism-based; conditions: in vivo, 672 h, dose 50-450 mg/kg/day
[22] = Toxicity in male Sprague-Dawley rat assessed as ophthalmic changes at 50 to 450 mg/kg/day, po administered for 4 weeks measured post last dose; format: organism-based; conditions: in vivo, 672 h, dose 50-450 mg/kg/day
[23] = Toxicity in male Sprague-Dawley rat assessed as change in hematocrit level at 450 mg/kg/day, po administered for 4 weeks followed by 2 week recovery period (Rvb =45.2 +/- 1.7 %); format: organism-based; conditions: in vivo, 672 h
[24] = Toxicity in male Sprague-Dawley rat assessed as change in platelet count at 450 mg/kg/day, po administered for 4 weeks followed by 2 week recovery period (Rvb =1077 +/- 117 10^9/L); format: organism-based; conditions: in vivo, 672 h
[25] = Toxicity in male Sprague-Dawley rat assessed as abnormalities in urine at 50 to 450 mg/kg/day, po administered for 4 weeks followed by 2 week recovery period measured within last 7 days of recover period; format: organism-based; conditions: in vivo, 672 h, dose 50-450 mg/kg/day; outline: as §2

With `CC(=O)NC[C@@H]1OC(=O)N2c3cc(F)c(N4CC[S+]([O-])CC4)cc3OC[C@@H]12` the Activity [1] was “Non-Toxic”.
With `CC(=O)NC[C@@H]1OC(=O)N2c3cc(F)c(N4CCSCC4)cc3OC[C@@H]12` the Activity [2] was 56.5 fL, the Activity [3] was 5.06 10^9/L and the Activity [4] was 83.7%. The Activity [5] was 7.29 10^12/L, the Activity [6] was 3.25% and the Activity [7] was “Non-Toxic”. For the same compound, the Activity [8] was “Non-Toxic”, the Activity [9] was 7 fL and the Vd [10] was 2.72 L/kg. For the same compound, the half-life at 2 µM [11] was 1.27 h, the Activity [12] was “Non-Toxic” and the Activity [13] was “Non-Toxic”. The Activity [14] was “Non-Toxic”, the Activity [15] was “Non-Toxic” and the Activity [16] was 18.5 pg. The Activity [17] was 139 g/L, the Activity [18] was 56.6 fL and the Activity [19] was 6.53 10^12/L. For the same compound, the Activity [20] was 18.7 pg, the Activity [21] was “Non-Toxic” and the Activity [22] was “Non-Toxic”. The Activity [23] was 43.8%, the Activity [24] was 1038 10^9/L and the Activity [25] was “Non-Toxic”.
